# Assay results: PMC6210075 (ACS Omega, 2018)
# Key:
# human CES2 = molecular target: T1, human CES2 (Homo sapiens, UniProt O00748); assay: Esterase assay, CES2; format: biochemical
# T1 sequence (O00748 27-559): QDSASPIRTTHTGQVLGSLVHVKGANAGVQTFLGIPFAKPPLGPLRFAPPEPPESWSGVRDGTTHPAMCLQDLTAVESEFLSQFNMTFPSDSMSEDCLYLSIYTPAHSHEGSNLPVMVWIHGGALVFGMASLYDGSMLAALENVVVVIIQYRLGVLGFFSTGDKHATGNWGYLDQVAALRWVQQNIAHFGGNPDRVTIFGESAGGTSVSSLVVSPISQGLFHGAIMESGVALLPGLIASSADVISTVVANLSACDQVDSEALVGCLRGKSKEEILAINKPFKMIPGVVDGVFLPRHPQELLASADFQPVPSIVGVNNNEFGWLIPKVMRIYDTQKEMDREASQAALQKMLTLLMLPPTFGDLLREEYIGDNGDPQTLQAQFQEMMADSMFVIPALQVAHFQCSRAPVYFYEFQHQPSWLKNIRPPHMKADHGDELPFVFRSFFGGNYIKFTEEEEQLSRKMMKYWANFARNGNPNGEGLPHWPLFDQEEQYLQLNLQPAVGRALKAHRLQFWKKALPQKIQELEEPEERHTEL
# Summary of the method: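 Crude recombinant human CES2 extract was used with 5 min inhibitor preincubation in 0.1 M sodium phosphate, pH 8, 0.1 mg/mL BSA, 2% final DMSO. Substrate was cyano(6-methoxynaphthalen-2-yl)methyl acetate (50 μM final). […] Triplicates.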
# sEH = molecular target: T2, sEH (Mus musculus, UniProt P34914); assay: In vivo target engagement: residual sEH activity; details: mice, 1 mg/kg i.p. in DMSO, 4 h after dosing
# T2 sequence (P34914 1-554): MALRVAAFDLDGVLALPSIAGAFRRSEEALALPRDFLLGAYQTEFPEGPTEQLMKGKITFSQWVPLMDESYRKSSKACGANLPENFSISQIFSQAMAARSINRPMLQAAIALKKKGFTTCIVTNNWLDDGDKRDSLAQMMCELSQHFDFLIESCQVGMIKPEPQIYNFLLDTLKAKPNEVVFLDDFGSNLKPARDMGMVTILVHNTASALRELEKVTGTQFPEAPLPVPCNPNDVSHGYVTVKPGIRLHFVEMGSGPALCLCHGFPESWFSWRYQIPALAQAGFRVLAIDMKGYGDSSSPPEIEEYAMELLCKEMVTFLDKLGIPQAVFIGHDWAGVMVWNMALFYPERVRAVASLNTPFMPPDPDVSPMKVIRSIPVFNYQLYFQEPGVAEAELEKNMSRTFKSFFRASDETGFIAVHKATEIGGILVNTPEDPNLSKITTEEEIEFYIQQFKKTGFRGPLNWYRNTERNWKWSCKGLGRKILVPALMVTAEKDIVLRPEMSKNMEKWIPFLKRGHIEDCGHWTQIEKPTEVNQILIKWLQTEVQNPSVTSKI
# Water solubility = format: physicochemical; details: DI water, 37 °C, thermodynamic from solid
# Summary of the method: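 2–5 mg of solid was shaken in water for 2 days at 37 °C. The solution was filtered through PTFE, diluted twofold in MeOH containing 15 nM B-12, and quantified by LC/MS/MS.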
# mouse FAAH = molecular target: T3, mouse FAAH (Mus musculus, UniProt O08914); assay: FAAH fluorescent inhibition assay, mouse crude tissue homogenate; format: biochemical; details: FAAH IC50 (5 min pre-incubation)
# T3 sequence (O08914 1-579): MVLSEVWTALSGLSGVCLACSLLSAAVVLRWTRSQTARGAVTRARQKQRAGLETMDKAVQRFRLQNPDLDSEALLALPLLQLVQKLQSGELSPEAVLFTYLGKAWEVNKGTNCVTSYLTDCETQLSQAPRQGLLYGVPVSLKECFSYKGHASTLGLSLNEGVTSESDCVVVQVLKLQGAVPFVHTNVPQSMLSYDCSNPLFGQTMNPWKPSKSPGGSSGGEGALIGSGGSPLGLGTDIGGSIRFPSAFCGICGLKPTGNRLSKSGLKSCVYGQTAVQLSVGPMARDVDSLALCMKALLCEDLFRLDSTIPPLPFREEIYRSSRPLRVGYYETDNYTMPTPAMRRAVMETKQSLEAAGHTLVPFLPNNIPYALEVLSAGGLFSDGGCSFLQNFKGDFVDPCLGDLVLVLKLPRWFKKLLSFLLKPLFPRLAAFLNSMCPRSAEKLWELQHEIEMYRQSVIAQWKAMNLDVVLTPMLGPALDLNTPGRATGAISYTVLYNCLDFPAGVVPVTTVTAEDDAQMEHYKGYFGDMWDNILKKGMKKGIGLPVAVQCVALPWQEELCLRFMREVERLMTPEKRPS
# human sEH = molecular target: T4, human sEH (Homo sapiens, UniProt P34913); assay: FRET-based displacement assay for inhibitor dissociation from sEH; format: binding
# T4 sequence (P34913 1-555): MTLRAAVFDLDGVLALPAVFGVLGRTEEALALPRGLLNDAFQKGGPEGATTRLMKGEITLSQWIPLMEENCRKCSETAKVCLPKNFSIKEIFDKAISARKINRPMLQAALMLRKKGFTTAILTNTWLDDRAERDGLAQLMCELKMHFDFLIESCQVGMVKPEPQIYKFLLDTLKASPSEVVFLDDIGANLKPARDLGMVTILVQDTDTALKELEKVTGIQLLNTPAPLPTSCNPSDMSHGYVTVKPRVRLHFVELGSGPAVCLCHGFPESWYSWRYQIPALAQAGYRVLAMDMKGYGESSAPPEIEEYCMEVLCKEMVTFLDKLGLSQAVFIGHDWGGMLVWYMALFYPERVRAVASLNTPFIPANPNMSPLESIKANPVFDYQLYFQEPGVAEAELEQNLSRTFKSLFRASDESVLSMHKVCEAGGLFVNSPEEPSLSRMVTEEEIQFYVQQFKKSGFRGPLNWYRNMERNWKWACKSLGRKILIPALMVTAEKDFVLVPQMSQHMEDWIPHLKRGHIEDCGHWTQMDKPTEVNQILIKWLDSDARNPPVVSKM
solubility at 2 days (Water solubility) [nM],IC50 (mouse FAAH) [µM],t1/2 (half-life on the enzyme) (human sEH; human sEH) [min],koff (human sEH; read-out: koff × 10^–3) [s⁻¹],SMILES,IC50 (human CES2) [µM],"residual brain sEH activity, % of control (sEH) [%]"
–,–,–,–,"O=C(Nc1cccnc1)N1CCC(Cc2cccc(Oc3ccc(C(F)(F)F)cn3)c2)CC1 [PF-3845, reference compound]",1.1,63 ± 14
2.8,> 10,4.4,2.7,O=C(Nc1ccc(C(F)(F)F)cc1F)N1CCC(Cc2cccc(Oc3ccc(C(F)(F)F)cn3)c2)CC1 [compound 18],–,–
